According to ChEMBL document CHEMBL4433213, “Investigation on 2',3'-O-Substituted ATP Derivatives and Analogs as Novel P2X3 Receptor Antagonists” (ACS Med Chem Lett, 2019):
Active and inactive are the calls of the source. The calls are words filed in the database; no cut-off is given here.

Assays:
[1] = target: T1, P2X purinoceptor 1 (Homo sapiens) (UniProt P51575); experiment: Antagonist activity at human P2X1R transfected in human 1321N1 cells assessed as inhibition of ATP-induced calcium influx relative to control; format: cell-based; settings: concentration not given here
T1 sequence (whole entry): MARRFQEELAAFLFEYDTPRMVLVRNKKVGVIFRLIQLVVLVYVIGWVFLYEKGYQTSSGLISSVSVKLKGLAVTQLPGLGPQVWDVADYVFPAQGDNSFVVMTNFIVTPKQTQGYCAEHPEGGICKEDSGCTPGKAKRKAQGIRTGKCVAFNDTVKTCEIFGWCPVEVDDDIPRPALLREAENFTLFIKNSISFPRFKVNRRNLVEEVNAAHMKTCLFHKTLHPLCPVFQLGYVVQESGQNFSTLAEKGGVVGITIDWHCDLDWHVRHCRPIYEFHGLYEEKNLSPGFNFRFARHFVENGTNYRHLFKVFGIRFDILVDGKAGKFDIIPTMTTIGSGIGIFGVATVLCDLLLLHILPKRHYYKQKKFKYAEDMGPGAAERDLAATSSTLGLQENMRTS
How it was run: (§1)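 1321N1 astrocytoma cells stably expressing human P2X1, P2X2, P2X3 or P2X4 receptor. Calcium influx was induced by ATP at the EC80 for each subtype. Results are given as IC50 (μM) or % inhibition at the indicated concentration.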

P2X purinoceptor 4 = target: T2, P2X purinoceptor 4 (Homo sapiens, UniProt Q99571); experiment: Antagonist activity at human P2X4R transfected in human 1321N1 cells assessed as inhibition of ATP-induced calcium influx; format: cell-based; how it was run: as §1
T2 sequence (Q99571 whole entry): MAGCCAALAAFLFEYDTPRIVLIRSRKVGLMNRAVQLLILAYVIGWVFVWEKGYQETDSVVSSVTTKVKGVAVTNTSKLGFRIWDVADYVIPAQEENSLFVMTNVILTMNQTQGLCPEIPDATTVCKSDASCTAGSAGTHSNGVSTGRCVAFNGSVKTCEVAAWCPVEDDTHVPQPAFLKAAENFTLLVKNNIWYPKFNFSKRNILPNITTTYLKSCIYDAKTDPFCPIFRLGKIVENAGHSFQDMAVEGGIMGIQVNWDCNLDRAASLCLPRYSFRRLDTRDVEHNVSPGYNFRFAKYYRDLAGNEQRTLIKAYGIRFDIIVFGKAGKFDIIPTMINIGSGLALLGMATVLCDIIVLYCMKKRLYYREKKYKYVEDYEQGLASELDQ

P2X purinoceptor 7 = target: T3, P2X purinoceptor 7 (Homo sapiens, UniProt Q99572); experiment: Antagonist activity at human P2X7R transfected in human 1321N1 cells assessed as inhibition of Bz-ATP-induced calcium influx; format: cell-based
T3 sequence (Q99572 whole entry): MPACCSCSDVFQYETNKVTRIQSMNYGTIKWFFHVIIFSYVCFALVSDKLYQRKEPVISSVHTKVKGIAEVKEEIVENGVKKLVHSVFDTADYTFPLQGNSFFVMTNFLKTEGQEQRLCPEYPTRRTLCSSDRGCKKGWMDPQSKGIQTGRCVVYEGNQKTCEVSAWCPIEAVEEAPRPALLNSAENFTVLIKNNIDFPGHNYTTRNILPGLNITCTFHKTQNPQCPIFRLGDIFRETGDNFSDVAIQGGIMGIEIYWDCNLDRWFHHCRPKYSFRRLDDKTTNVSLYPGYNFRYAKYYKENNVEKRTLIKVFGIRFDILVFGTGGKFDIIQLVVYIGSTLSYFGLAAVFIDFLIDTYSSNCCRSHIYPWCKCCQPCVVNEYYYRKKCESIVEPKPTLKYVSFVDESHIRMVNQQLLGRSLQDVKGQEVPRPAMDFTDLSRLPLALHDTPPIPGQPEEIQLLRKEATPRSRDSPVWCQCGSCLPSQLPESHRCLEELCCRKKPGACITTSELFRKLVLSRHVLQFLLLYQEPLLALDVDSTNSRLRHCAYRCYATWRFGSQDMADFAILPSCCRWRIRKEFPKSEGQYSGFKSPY

Mus musculus = organism: Mus musculus; experiment: Antagonist activity at GABAA receptor in mouse TG sensory neurons assesed as inhibition of GABAA receptor agonist GABA-evoked currents at 1 uM pre-applied before GABA addition
How it was run: (§2)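 In mouse trigeminal sensory neurons, test compound was preapplied at 1 μM, then 10 μM GABA (GABAA) or 10 μM 5-HT (5-HT3) was applied. Current amplitudes were normalized to the control current evoked by the same agonist alone. N = 5 cells.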

[2] = target: T4, 5-hydroxytryptamine receptor 3A (Mus musculus) (UniProt P23979); experiment: Antagonist activity at 5-HT3 receptor in mouse TG sensory neurons assessed as inhibition of 5-HT3 receptor agonist 5-HT-evoked currents at 1 uM pre-applied before 5-HT addition; how it was run: as §2
T4 sequence (whole entry): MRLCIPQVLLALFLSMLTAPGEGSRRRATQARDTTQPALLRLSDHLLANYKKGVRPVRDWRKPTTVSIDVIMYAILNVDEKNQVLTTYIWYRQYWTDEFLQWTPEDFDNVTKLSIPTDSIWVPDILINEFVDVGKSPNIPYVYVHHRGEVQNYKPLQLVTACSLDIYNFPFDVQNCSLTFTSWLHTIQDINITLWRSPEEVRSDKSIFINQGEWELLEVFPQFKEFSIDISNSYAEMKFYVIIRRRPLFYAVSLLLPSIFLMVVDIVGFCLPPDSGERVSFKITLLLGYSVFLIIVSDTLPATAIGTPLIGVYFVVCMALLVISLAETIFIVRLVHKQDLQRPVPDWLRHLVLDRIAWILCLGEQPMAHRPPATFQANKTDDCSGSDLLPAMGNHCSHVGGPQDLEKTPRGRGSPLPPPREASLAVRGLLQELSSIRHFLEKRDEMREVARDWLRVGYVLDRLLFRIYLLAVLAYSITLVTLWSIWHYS

Homo sapiens = organism: Homo sapiens; experiment: Selectivity ratio of IC50 for human P2X1R transfected in human […] 1321N1 cells to IC50 for human transfected in human 1321N1 cells; format: cell-based
[3] = target: T5, P2X purinoceptor 3 (Homo sapiens) (UniProt P56373); experiment: Antagonist activity at human P2X3R transfected in human 1321N1 cells assessed as inhibition of ATP-induced calcium influx relative to control; format: cell-based; settings: concentration not given here; how it was run: as §1
T5 sequence (whole entry): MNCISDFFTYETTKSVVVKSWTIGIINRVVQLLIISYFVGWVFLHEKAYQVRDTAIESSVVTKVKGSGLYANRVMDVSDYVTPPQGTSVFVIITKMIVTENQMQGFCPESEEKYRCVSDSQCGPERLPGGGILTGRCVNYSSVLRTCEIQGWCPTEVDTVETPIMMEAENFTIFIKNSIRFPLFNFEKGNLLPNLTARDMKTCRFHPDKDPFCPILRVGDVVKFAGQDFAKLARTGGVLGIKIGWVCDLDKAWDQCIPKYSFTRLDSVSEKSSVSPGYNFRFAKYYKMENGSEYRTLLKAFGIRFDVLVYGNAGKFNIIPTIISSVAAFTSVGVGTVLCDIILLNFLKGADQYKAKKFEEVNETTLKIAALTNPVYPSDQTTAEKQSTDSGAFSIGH

[4] = target: T6, P2X purinoceptor 4 (Homo sapiens) (UniProt Q99571); experiment: Antagonist activity at human P2X4R transfected in human 1321N1 cells assessed as inhibition of ATP-induced calcium influx relative to control; format: cell-based; settings: concentration not given here; how it was run: as §1
T6 sequence (whole entry): T2 sequence (Q99571 whole entry)

| inhibition [1] [%] | IC50 (P2X purinoceptor 4) [µM] | IC50 (P2X purinoceptor 7) [µM] | inhibition (Mus musculus) | inhibition [2] | inhibition [3] [%] | inhibition [4] [%] | SMILES | Ratio IC50 (Homo sapiens) |
| --- | --- | --- | --- | --- | --- | --- | --- | --- |
| -1 | > 100 | > 100 | inactive | inactive |  |  | Nc1ncnc2c1ncn2[C@@H]1O[C@H](COP(=O)(O)CP(=O)(O)OP(=O)(O)O)[C@H]2OC3(CCCCC3)O[C@H]21 |  |
|  | 48 | > 100 | inactive | inactive |  |  | CC1(C)O[C@@H]2[C@H](O1)[C@@H](COP(=O)(O)OP(=O)(O)OP(=O)(O)O)O[C@H]2n1cnc2c(N)ncnc21 | 10 |
| 1 | > 100 | > 100 |  |  | 8 | 12 | Nc1ncnc2c1ncn2[C@@H]1O[C@H](COP(=O)(O)OP(=O)(O)OP(=O)(O)O)[C@H]2OCO[C@H]21 |  |
